From ChEMBL document CHEMBL1132971, “New azolidinediones as inhibitors of protein tyrosine phosphatase 1B with antihyperglycemic properties” (J Med Chem, 2000) come the findings set out here.

Test [1] has as its system Mus musculus. Description: Evaluated for their ability to decrease plasma insulin levels in mouse at a dose 100 mg/kg/day.([…]). Type of test: functional. In outline: (§1)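 Diabetic db/db or ob/ob mice dosed orally once daily for 4 days. Plasma glucose and insulin reported as percent change from a vehicle-treated group. 4-6 mice per group. Significance set at p < 0.05 or p < 0.01 versus vehicle; NS means generally less than -15% change.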

For test [2], the target named is T1, Tyrosine-protein phosphatase non-receptor type 1 (Rattus norvegicus) (UniProt P20417).
T1 sequence (whole entry): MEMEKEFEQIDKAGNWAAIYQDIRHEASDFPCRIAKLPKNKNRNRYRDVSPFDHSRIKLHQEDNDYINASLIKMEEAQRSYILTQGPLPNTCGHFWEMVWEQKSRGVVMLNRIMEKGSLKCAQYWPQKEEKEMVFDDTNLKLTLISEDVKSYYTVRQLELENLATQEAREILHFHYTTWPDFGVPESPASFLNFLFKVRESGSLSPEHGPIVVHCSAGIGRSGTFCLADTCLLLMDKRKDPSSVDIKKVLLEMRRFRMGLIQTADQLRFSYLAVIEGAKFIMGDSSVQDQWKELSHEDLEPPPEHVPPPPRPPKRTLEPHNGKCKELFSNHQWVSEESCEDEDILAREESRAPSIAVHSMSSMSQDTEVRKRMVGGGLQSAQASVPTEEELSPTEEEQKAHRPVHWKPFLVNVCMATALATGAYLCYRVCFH
Description: Inhibition of PTPase (PTP1B) activity in rat hepatic membrane at 50 uM concentration, using pNPP as the substrate. The class given is cell membranes. Conditions: Liver. An outline of the steps: (§2)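 Liver membranes from male Sprague-Dawley rats (100-150 g), about 30 µg protein per well. Preincubated 10 min at 37 °C with compound in 1.25% DMSO in 50 mM HEPES pH 7.4. Then 6.33 mM pNPP for 30 min at 37 °C, stopped with NaOH. p-Nitrophenol read at 410 nm. Run in triplicate. Reported as percent of untreated control.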

Test [3] relates to Mus musculus. Kind of test: Evaluated in vivo for their ability to decrease plasma glucose levels in diabetic C57BL/KsJ ob/ob mouse at a dose 100 mg/kg/day.([…]). The class given is functional. In outline: as §1
Test [4] has as its system Mus musculus. Kind of test: Evaluated in vivo for their ability to decrease plasma glucose levels in diabetic C57BL/KsJ db/db mouse at a dose 100 mg/kg/day. Type of test: functional. In outline: as §1
In test [5] the target is T1, Tyrosine-protein phosphatase non-receptor type 1 (Rattus norvegicus). Description: IC50 for PTPase activity, recombinant r-PTP1B as the enzyme .
Test [6] deals with T2, Tyrosine-protein phosphatase non-receptor type 1 (Rattus norvegicus, UniProt P20417).
T2 sequence (P20417 whole entry): T1 sequence (whole entry)
Kind of test: Concentration required to inhibit PTPase activity, recombinant r-PTP1B as the enzyme at a concentration 2.5 uM. In outline: (§3)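 Rat recombinant PTP1B in 33 mM TRIS-HCl, 2 mM EDTA, 50 mM β-mercaptoethanol, pH 7.4 (about 1000-2000 nmol/min/mg). Preincubated 10 min at 37 °C with or without compound in HEPES buffer pH 7.4. Released phosphate read by malachite green-ammonium molybdate at 650 nm against a phosphate standard. Quadruplicates. IC50 by four-parameter logistic fit.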

For test [7], the system named is Mus musculus. Kind of test: Evaluated in vivo for their ability to decrease plasma glucose levels in diabetic C57BL/KsJ ob/ob mouse at a dose 100 mg/kg/day,**p indicates <0.01. Type of test: functional. An outline of the steps: (§4)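 Mice dosed orally once daily for 4 days; plasma glucose and insulin measured and expressed as percent change versus a vehicle-treated group (mean ± SE, 4-6 mice/group). NS is generally less than -15% change. Significance is versus vehicle-treated mice.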

For test [8], the target named is T1, Tyrosine-protein phosphatase non-receptor type 1 (Rattus norvegicus). Kind of test: Inhibition of PTPase activity using recombinant r-PTP1B as the enzyme and IR-triphosphopeptide as substrate at 50 uM. In outline:
as §3

In test [9] the test system is Mus musculus. Description: Evaluated for their ability to decrease plasma insulin levels in mouse at a dose 100 mg/kg/day,**p indicates <0.01. The class given is functional. An outline of the steps: as §4
Test [10] deals with T3, Tyrosine-protein phosphatase non-receptor type 1 (Homo sapiens, UniProt P18031).
T3 sequence (P18031 whole entry): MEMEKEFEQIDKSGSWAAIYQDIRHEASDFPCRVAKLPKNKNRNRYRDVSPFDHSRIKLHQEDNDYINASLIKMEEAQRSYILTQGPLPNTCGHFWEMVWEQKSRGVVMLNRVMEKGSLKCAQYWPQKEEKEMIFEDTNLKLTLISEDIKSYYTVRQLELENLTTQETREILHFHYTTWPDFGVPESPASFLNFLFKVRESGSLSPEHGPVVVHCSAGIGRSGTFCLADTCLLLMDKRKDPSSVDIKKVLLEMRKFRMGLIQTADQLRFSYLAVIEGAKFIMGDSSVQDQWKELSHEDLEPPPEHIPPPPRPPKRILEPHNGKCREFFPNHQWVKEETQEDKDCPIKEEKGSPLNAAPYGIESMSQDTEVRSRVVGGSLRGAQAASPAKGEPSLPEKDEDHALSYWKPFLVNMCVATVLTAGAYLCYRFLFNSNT
Kind of test: Concentration required to inhibit PTPase activity, recombinant Protein Tyrosine Phosphatase 1b as the enzyme at a concentration 2.5 uM. An outline of the steps: as §3

The target of test [11] is T2, Tyrosine-protein phosphatase non-receptor type 1. Kind of test: Inhibition of PTPase activity in rat hepatic membrane at a concentration of 50 uM using pNPP as the substrate. The class given is cell membranes, Liver. In outline:
as §2

In test [12] the test system is Mus musculus. Description: Evaluated in vivo for their ability to decrease plasma glucose levels in diabetic C57BL/KsJ db/db mouse at a dose 100 mg/kg/day *p indicates <0.05. The class given is functional. An outline of the steps: as §1
In test [13] the test system is Mus musculus. Description: Evaluated in vivo for their ability to decrease plasma glucose levels in diabetic C57BL/KsJ ob/ob mouse at a dose 100 mg/kg/day. **p indicates <0.01. Type of test: functional. In outline: as §1
In test [14] the test system is Mus musculus. Kind of test: Evaluated for their ability to decrease plasma insulin levels in mouse at a dose 100 mg/kg/day. **p indicates <0.01. Type of test: functional. An outline of the steps: as §4
Test [15] relates to Mus musculus. Description: Evaluated in vivo for their ability to decrease plasma glucose levels in diabetic C57BL/KsJ db/db mouse at a dose 100 mg/kg/day; *p indicates <0.05. Type of test: functional. In outline: as §4
The subject of test [16] is Mus musculus. Description: Evaluated for their ability to decrease plasma insulin levels in mouse at a dose 100 mg/kg/day. Type of test: functional. An outline of the steps:
as §4

Test [17] has as its system Mus musculus. Kind of test: Evaluated for their ability to decrease plasma insulin level at a dose of 20 mg/kg/day; **p indicates <0.01. Type of test: functional. An outline of the steps:
as §4

Test [18] deals with T1, Tyrosine-protein phosphatase non-receptor type 1 (Rattus norvegicus). Description: Inhibition of PTPase activity using recombinant Protein-tyrosine phosphatase 1B as the enzyme and IR-triphosphopeptide as substrate at 50 uM. In outline:
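Recombinant rat PTP1B (human 321-aa form assayed the same way), activity about 1000-2000 nmol/min/mg, preincubated with compound for 10 min at 37 °C in HEPES pH 7.4. The reaction is started with 50 µM triphosphorylated insulin receptor 1142-1153 dodecapeptide and run 30 min at 37 °C. Released phosphate read by malachite green-molybdate at 650 nm, in quadruplicate. Result is percent inhibition versus control.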

Test [19] concerns Mus musculus. Kind of test: Evaluated in vivo for their ability to decrease plasma glucose levels in diabetic C57BL/KsJ ob/ob mouse at a dose 20 mg/kg/day; **p indicates <0.01. The class given is functional. An outline of the steps: as §4
Test [20] concerns Mus musculus. Description: Evaluated in vivo for their ability to decrease plasma glucose levels in diabetic C57BL/KsJ ob/ob mouse at a dose 100 mg/kg/day; **p indicates <0.01. The class given is functional. In outline: as §4
The target of test [21] is T1, Tyrosine-protein phosphatase non-receptor type 1 (Rattus norvegicus). Description: Inhibition of Protein-tyrosine phosphatase 1B activity in rat hepatic membrane at a concentration of 50 uM using pNPP as the substrate. As to conditions: Liver. Type of test: cell membranes. In outline: as §2

Each structure is given as a SMILES string. pIC50: −log10 of the molar value.

The term inhibition denotes how much of the control response was suppressed. For orientation: IC50 means the concentration that inhibits the measured activity by half. In general, pIC50 refers to the negative decadic logarithm of the IC50, by convention in mol/L.

For `C/C(=C\CC1SC(=O)NC1=O)c1cccc(OCc2nc(-c3ccc(OC(F)(F)F)cc3)oc2C)c1` (stereo not given), the values for the Decrease in the test on Mus musculus [1], with Mus musculus [3] and with Mus musculus [4] were 63%, 44% and 18%, respectively. The compound further displayed an inhibition in test [2] of 46%. Besides, the half-maximal inhibitory concentration (IC50) in [5] was found to be 1.5 µM.

In the case of `C/C(=C\Cn1oc(=O)[nH]c1=O)c1cccc(OCC#Cc2cc(C(F)(F)F)cc(C(F)(F)F)c2)c1`, the inhibition in test [2] was found to be 62%. Besides, the negative logarithm of the IC50 (pIC50) in test [6] is 4.60.

As to `Cc1oc(-c2ccc(C(F)(F)F)cc2)nc1COc1cccc(/C(=C/Cn2oc(=O)[nH]c2=O)c2ccccc2)c1`, the Decrease with Mus musculus [7] is 55%; in the test with Mus musculus [9] it was 74%. Moreover, the figures for the inhibition in [2] and in test [8] were 24% and 1.1%, respectively.

`C/C(=C\Cn1oc(=O)[nH]c1=O)c1cccc(OCc2ccccn2)c1`: the negative logarithm of the IC50 (pIC50) in [10] was 5.05. The compound also displayed an inhibition in [2] of 5%.

In test [11], `C/C(=C\c1cccc(OCc2nc(-c3ccc(C(F)(F)F)cc3)oc2C)c1)Cn1oc(=O)[nH]c1=O` came in with an Inhibition % of 71%. For the same compound, the inhibition in [8] is 7%. In addition, the Decrease stood at 36% with Mus musculus [12], 37% with Mus musculus [13] and 28% with Mus musculus [14].

With `CC/C(=C\Cn1oc(=O)[nH]c1=O)c1cccc(OCc2nc(-c3ccc(C(F)(F)F)cc3)oc2C)c1`, the Decrease with Mus musculus [15] was 63%; in the test with Mus musculus [16] it was 80%; with Mus musculus [17], 32%; with Mus musculus [19], 32%; in the test with Mus musculus [20], 71%. Besides, the inhibition was found to be 90% in test [18] and 57% in test [21].
